Source: PubChem (several laboratories)
Most compounds without a hit are left out; they make up all but 6.4% or so of the library.
WT yeast gro inh: growth inhibition of WT yeast, mitochondrial fusion screen; mitochondrial fusion phenotypic screen, WT strain; inhibition, % at 10 µM; 190,000 compounds, 2.1% hits; AID 1362; in the data active = inhibition above about 58%; tested in S. cerevisiae
GRIN3A LBD mod: modulates the human NR3A ligand-binding domain | NR3A LBD differential scanning fluorimetry, Tm shift; 0% = protein alone, 100% = glycine-bound protein | Tm shift relative to glycine control, % at 25 µM | 340,000 compounds, 2.5% hits;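 active = melting temperature shift of at least 10% of the positive control shift, at one fixed dose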
TbMetRS inhib: blocks T. brucei methionyl-tRNA synthetase activity; purified T. brucei MetRS, ATP depletion, Kinase-Glo luminescence; inhibition, % at 11.9 µM; 360,000 compounds, 0.4% hits; AID 624268;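 active = inhibition above a per-plate cutoff of the control wells' mean inhibition plus 3 SD, cut at about 5.5% in these data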;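 also: 0% = DMSO wells median and 100% = median of wells with control inhibitor compound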
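Test system – parasite MetRS enzyme · Reagent – substrates ATP, L-methionine and bulk Escherichia coli tRNA · Doses – 11.9 µM compound single dose, 0.9% DMSO · Times – 15 min enzyme-compound preincubation, 2 h reaction, 10 min detection, 25 °C · Signal – Kinase-Glo luminescence, ATP depletion format · Controls – DMSO-only wells as low control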
MPTP block: inhibitors of mitochondrial permeability transition pore | isolated mouse mitochondria, Ca2+ swelling absorbance, 30 min | inhibition, % at 10 µM | 360,000 compounds, 1.4% hits | AID 602449;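 active = inhibition of 50% or more, scaled per plate between neutral and stimulator controls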;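 also: 0% = DMSO wells given calcium and 100% = 1 mM EGTA wells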
CHOP inh: blocks CHOP induction under ER stress; 220,000 compounds, 3.8% hits; AID 2732; inhibition, % at 10 µM; CHO-K1 CHOP-promoter luciferase, tunicamycin-induced, 15-18 h;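 active = compounds that reduced the stress-induced luciferase reporter signal by more than about 70% of percent inhibition, limit read from the data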;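 also: 0% = tunicamycin plus vehicle and 100% = wells without tunicamycin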
EBV gp42 block: EBV gp42 inhibition | Q1HVG2 | Fluorescence polarization binding assay, mP read-out | inhibition, % (tested at 21.74 µM) | 220,000 compounds, 0.42% hits | AID 1085; in the data active = inhibition above about 50%
Target sequence (Q1HVG2 whole entry, looked up): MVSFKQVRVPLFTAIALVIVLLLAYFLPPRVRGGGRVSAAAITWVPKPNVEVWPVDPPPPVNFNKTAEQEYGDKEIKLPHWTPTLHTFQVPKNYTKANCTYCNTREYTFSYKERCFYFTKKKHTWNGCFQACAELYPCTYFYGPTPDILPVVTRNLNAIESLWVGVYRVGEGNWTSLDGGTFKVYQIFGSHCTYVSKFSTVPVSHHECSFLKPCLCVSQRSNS
The depositor's hits bear a star; / = no result shown.

SMILES | WT yeast gro inh | GRIN3A LBD mod | TbMetRS inhib | MPTP block | CHOP inh | EBV gp42 block
CCOC(=O)Cc1csc(NC(=O)Nc2ccc(F)cc2)n1 | / | -5 | 1 | 27 | 11 | -14
CC(C)N1CCc2c(sc(NC(=O)c3cc4cc([N+](=O)[O-])ccc4s3)c2C(N)=O)C1 | -11 | 10* | 0 | 1 | 78* | -17
Cn1ncc2c(N3CCN(c4ccccc4F)CC3)ncnc21 | -9 | 2 | -1 | -2 | -3 | -9
CCOC(=O)CSC1=NC(=O)/C(=C/c2ccc(Br)cc2)S1 | 20 | -15 | 0 | 44 | 102* | -30
Cc1cc(Br)ccc1NC(=O)CN(C)C(=O)CCSc1ccc(F)cc1 | / | 0 | 2 | 0 | / | /
COc1ccc(C(=O)NC(C)C2CC3CCC2C3)cc1 (stereo not drawn) | / | 0 | 0 | 0 | / | /
O=c1cc(/N=C/c2coc3c(ccc4ccccc43)c2=O)[nH]c(=S)[nH]1 | -5 | 3 | 0 | 4 | 79* | -17
COc1cccc(CN2CCC(n3nccc3NC(=O)CCOc3ccccc3)CC2)c1 | / | 0 | 0 | -2 | / | /
Cc1ccc(NCC(=O)N/N=C/c2ccc(-c3cccc(C(F)(F)F)c3)o2)cc1 | 40 | 25* | -1 | 2 | 81* | 5
CCOc1ccc(NC(=O)NN2C(C)CCCC2C)cc1 (stereo not drawn) | / | -1 | -1 | -2 | / | /
Cc1onc(-c2c(F)cccc2Cl)c1C(O)c1ccc(F)cc1 (stereo not drawn) | / | 11* | 0 | 2 | 7 | -12
Cc1noc(C)c1COC(=O)CCc1nc2ccccc2c(=O)[nH]1 | 12 | 21* | 0 | -2 | -12 | -10
O=C1c2ccccc2S(=O)(=O)N1Cc1cc(=O)n2ccsc2n1 | / | 2 | 0 | -2 | 17 | -25
CCN(CC)c1ccc(Nc2nc(N3CCOCC3)c3ccccc3n2)cc1 | 12 | -4 | 0 | 29 | 74* | -1
O=C(Nc1nnc(SCc2ccc(F)cc2)s1)c1ccc2ncsc2c1 | -7 | 1 | 0 | 2 | 73* | -15
Cc1ccc(-c2ccc(=O)n(CC(=O)Nc3ccc4c(c3)OCCO4)n2)cc1 | -16 | -1 | -1 | -1 | -19 | -25
O=C(c1nc2n(n1)C(c1ccc(Cl)cc1)C=C(c1ccccc1)N2)N1CCOCC1 (stereo not drawn) | 42 | 0 | 0 | -5 | -34 | 77*
O=C(Nc1ccc(N2CCOCC2)cc1)Nc1ccc2nsnc2c1 | 0 | -9 | -1 | -1 | 14 | -2
COc1cccc(C(=O)OCC(=O)c2ccc(Br)s2)c1OC | / | 0 | 0 | 1 | / | /
CC(=O)Nc1ccc(NC(=O)Nc2cc(C)cc(C)c2)cc1 | / | 29* | 0 | 1 | 14 | 0
Cc1ccc(Cl)cc1N1CCN(C(=O)c2cn(C)c(=O)c3c2c2ccccc2n3C)CC1 | 15 | -9 | 0 | -3 | 79* | 4
COC(=O)[C@@]1(Cc2ccc(F)cc2)[C@H]2c3cc(C(=O)N4CCCC4)n(Cc4ccc(Cl)c(C(F)(F)F)c4)c3C[C@H]2CN1C(=O)c1ccccc1 | / | / | 0 | 1 | / | /
Cc1ccc(C)c(Nc2nc(-c3cccnc3)cs2)c1 | / | 20* | 0 | 0 | / | /
Cc1ccc2nc(Cl)c(C3CC(c4cccs4)=NN3C(=O)CCC(=O)O)cc2c1 (stereo not drawn) | -17 | 0 | 0 | 2 | 5 | 2
CC(OC(=O)c1ccc(Cl)c(S(N)(=O)=O)c1)C(=O)NCc1ccc2c(c1)OCO2 (stereo not drawn) | / | 14* | -1 | 0 | / | /
SMILES | WT yeast gro inh | GRIN3A LBD mod | TbMetRS inhib | MPTP block | CHOP inh | EBV gp42 block
O=C(Nc1nc2ccccc2n1CCOc1ccccc1)c1ccco1 | 56 | -4 | 0 | 2 | 20 | 2
Cc1nn(Cc2ccccc2Cl)c2sc(C(=O)Nc3nccs3)cc12 | 10 | -12 | 0 | 0 | 84* | -11
Clc1ccc(Nc2nc(C3CC3)cs2)cc1 | 41 | -5 | 1 | 0 | 98* | -15
CC(Oc1ccccc1)C(=O)Nc1cccc(-c2nc3ccccc3[nH]2)c1 (stereo not drawn) | 31 | -8 | 38* | 0 | 41 | 11
Cc1cccc(C)c1NC(=O)C1(C)CCC(=O)N1C1CCN(Cc2ccccc2)CC1 (stereo not drawn) | / | / | -1 | -2 | / | /
CN(CCO)c1ccc(C=NNc2ccc([N+](=O)[O-])cc2S(=O)(=O)Nc2ccccc2C(=O)O)cc1 | / | 26* | 0 | 16 | / | /
O=C(c1ccccc1)N1N=C(c2ccccc2)CC1(O)C(F)(F)F (stereo not drawn) | / | 0 | -2 | 1 | / | /
COc1ccc(-n2ncc3c(=O)n(CC(=O)N(C(C)C)C(C)C)cnc32)cc1 | / | 2 | 0 | 1 | / | /
O=c1[nH]n2c(=O)c3c([nH]c2c1N=Nc1cccc(Cl)c1)CCC3 | 4 | 6 | -1 | 2 | 9 | 52*
O=C(c1ccc(F)cc1)c1cnc(Nc2ccccc2)s1 | -10 | -2 | 0 | 0 | 61 | -3
COc1ccccc1-c1cc(NC=O)c2ncc(-c3ccc(S(C)(=O)=O)cc3)n2c1 | / | / | 0 | 0 | / | /
COCCNC(=O)CN(C(=O)c1ccc(N2CCCC2)nc1)c1ccccc1 | 17 | 1 | -2 | 0 | -14 | -13
C=CCn1cnc2c(c1=O)c1nc3ccccc3nc1n2/N=C/c1cccc(OC)c1 | / | 11* | 0 | -2 | / | /
Cc1c(-n2c(-c3ccccc3Cl)n[nH]c2=S)c(=O)n(-c2ccccc2)n1C | -20 | 1 | 0 | 0 | 1 | -9
Cc1cccc(/C=N/n2c(-c3cc(-c4ccccc4)n[nH]3)n[nH]c2=S)c1 | 13 | -2 | 0 | 2 | 75* | 0
Cc1sc(NC(=O)CSc2nnc(COc3ccccc3)n2C)c(C#N)c1C | 15 | 0 | 1 | 1 | 56 | -11
O/N=C/c1cccnc1Sc1ccccc1 | -10 | -5 | 0 | 0 | -12 | 2
CSc1ccc(S(=O)(=O)NCC(=O)OCC(=O)N2CCCCC2C)cc1[N+](=O)[O-] (stereo not drawn) | / | 1 | 0 | -2 | / | /
O=C(N/N=C/c1ccc2c(c1)OCO2)c1cc2ccccc2o1 | / | 1 | -1 | 0 | 12 | -2
Cc1cnc(NC(=O)CN2CCN(c3ccccn3)CC2)s1 | -2 | 1 | -1 | -2 | 74* | -22
CCOc1ccc(C(C(=O)NCC2CCCO2)N(Cc2cccs2)C(=O)c2snc(C(N)=O)c2N)cc1 (stereo not drawn) | / | 1 | 0 | -1 | / | /
CCCCCNc1nc(NCCCO)c(C#N)c2c1CN(C)CC2 | 0 | 0 | 0 | -1 | 14 | 2
Cc1cc(C)cc(NC(=O)c2cccn2-c2ncc(C(F)(F)F)cc2Cl)c1 | 39 | -12 | 0 | 0 | 74* | -11
COc1ccc(CNc2nc3ccccc3n2C)c(OC)c1 | -2 | 1 | 0 | 1 | 14 | -11
CCN(CC)C(=O)CN(c1ccc(F)c(Cl)c1)S(C)(=O)=O | 5 | 1 | -1 | -2 | 76* | -5
